According to ChEMBL document CHEMBL3616458, “Synthesis of chiral ND-322, ND-364 and ND-364 derivatives as selective inhibitors of human gelatinase” (Bioorg Med Chem, 2015):
The source made the active and inactive calls. The calls are words filed in the database; no cut-off is given here.

How the values were obtained:
[1] = biological target: Histone deacetylase (HDAC1 and HDAC2) (Homo sapiens) (UniProt Q13547+Q92769); test: Inhibition of HDAC1/2 in human HeLa cells using Boc-Lys (acetyl)-AMC as substrate at 10 uM incubated for 2 hrs prior to substrate addition measured after 30 mins by fluorescence assay relative to control; type: cell-based
Outline: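 HeLa nuclear extract (mainly HDAC1 and HDAC2) as enzyme source in 15 mM Tris–HCl pH 8.0 at 37 °C. Enzyme added to compound solutions, then Boc-Lys(acetyl)-AMC substrate and a further 30 min incubation. Developer containing trypsin and TSA added; fluorescence read 20 min later at 390/460 nm. Single-concentration % inhibition, mean of three experiments.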

[2] = biological target: T1, Matrix metalloproteinase-9 (Homo sapiens, UniProt P14780); test: Inhibition of human full length MMP9 using Mca-Pro-Leu-Gly-Leu-Dap(Dnp)-Ala-Arg-NH2 as substrate at 10 uM incubated for 2 hrs prior to testing measured for 15 mins by fluorometric analysis relative to control
Outline: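 MMP9 (3 nM) preincubated 2 h with inhibitor. Substrate hydrolysis was then followed for 15 min, ex 328/em 393 nm, in 50 mM HEPES pH 7.5, 150 mM NaCl, 5 mM CaCl2, 0.01% Brij-35 and 1% DMSO. Single-concentration screen gave % inhibition. […] Both were means of three experiments.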

[3] = biological target: T2, Aminopeptidase N (Sus scrofa) (UniProt P15145); test: Inhibition of porcine kidney microsomal APN using L-Leu-para-nitroanilide as substrate at 10 uM incubated for 2 hrs prior to substrate addition measured after 30 mins by plate reader analysis relative to control
T2 sequence (whole entry): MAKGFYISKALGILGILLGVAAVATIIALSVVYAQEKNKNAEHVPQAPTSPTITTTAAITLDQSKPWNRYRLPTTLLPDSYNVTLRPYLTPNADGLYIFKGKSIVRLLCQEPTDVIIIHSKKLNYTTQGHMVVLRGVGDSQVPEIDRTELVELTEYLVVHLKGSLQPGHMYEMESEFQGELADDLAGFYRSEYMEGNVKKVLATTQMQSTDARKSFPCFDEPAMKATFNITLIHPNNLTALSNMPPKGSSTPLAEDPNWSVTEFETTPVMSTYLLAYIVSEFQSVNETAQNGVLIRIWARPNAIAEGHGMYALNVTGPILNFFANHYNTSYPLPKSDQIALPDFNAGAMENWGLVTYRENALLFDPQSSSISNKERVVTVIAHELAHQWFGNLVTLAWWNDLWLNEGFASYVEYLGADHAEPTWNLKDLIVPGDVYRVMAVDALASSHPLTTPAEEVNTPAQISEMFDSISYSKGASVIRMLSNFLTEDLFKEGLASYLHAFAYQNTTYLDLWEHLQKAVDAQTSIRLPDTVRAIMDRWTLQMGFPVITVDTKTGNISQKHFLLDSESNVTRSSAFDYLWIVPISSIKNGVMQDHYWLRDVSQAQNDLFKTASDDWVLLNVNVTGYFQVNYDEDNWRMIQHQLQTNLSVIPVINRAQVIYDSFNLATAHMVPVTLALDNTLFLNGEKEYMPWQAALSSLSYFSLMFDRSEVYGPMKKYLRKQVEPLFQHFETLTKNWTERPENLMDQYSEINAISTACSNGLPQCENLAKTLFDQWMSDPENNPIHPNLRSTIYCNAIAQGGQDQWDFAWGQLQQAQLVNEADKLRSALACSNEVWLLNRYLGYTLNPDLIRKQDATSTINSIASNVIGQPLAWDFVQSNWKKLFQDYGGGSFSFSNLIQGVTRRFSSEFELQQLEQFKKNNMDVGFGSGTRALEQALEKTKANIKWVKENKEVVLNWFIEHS
Outline: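 Porcine kidney microsomal aminopeptidase and inhibitors in 50 mM PBS pH 7.2, preincubated 2 h at 37 °C. L-Leu-p-nitroanilide substrate then added and incubated 30 min at 37 °C. Hydrolysis followed as absorbance change at 405 nm. Single-concentration % inhibition, mean of three experiments.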

[4] = biological target: T1, Matrix metalloproteinase-9; test: Inhibition of human full length MMP9 using Mca-Pro-Leu-Gly-Leu-Dap(Dnp)-Ala-Arg-NH2 as substrate incubated for 2 hrs prior to testing measured for 15 mins by fluorometric analysis
[5] = biological target: 72 kDa type IV collagenase (Homo sapiens, UniProt P08253); test: Inhibition of human full length MMP2 using Mca-Pro-Leu-Gly-Leu-Dap(Dnp)-Ala-Arg-NH2 as substrate incubated for 2 hrs prior to testing measured for 15 mins by fluorometric analysis
Sequence of 72 kDa type IV collagenase (P08253 whole entry): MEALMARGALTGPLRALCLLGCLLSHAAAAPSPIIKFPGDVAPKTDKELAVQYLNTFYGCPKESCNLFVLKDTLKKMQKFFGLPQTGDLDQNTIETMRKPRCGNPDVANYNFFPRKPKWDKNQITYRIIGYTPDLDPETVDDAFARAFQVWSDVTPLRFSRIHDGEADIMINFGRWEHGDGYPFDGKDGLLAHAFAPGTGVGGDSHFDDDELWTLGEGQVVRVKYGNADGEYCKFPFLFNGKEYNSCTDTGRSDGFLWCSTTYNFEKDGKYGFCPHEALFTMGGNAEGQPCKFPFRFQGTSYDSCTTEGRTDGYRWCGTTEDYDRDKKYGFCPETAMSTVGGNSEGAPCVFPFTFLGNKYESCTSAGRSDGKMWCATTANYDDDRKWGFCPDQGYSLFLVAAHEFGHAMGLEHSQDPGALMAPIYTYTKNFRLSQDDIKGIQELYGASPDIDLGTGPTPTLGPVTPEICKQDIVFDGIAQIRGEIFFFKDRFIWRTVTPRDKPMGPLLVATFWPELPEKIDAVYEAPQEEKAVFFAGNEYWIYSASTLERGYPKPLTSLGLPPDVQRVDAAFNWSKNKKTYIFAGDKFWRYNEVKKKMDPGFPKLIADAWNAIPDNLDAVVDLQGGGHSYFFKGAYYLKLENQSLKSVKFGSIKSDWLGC

Sequence of Histone deacetylase (HDAC1 and HDAC2) (Homo sapiens) (Q13547 whole entry, looked up): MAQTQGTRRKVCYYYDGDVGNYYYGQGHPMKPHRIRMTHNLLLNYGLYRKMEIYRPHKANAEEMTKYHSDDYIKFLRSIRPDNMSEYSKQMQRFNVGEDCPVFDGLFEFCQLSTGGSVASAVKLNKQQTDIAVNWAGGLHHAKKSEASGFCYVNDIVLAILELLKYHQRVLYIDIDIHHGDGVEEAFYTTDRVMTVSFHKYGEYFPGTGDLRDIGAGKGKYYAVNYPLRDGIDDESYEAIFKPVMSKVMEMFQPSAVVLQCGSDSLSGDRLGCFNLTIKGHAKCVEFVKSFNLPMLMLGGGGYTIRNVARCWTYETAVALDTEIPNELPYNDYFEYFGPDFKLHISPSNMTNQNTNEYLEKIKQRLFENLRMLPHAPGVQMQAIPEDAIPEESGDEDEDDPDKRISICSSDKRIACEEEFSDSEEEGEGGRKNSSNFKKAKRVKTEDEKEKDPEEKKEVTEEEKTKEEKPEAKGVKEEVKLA
Sequence of Histone deacetylase (HDAC1 and HDAC2) (Homo sapiens) (Q92769 whole entry, looked up): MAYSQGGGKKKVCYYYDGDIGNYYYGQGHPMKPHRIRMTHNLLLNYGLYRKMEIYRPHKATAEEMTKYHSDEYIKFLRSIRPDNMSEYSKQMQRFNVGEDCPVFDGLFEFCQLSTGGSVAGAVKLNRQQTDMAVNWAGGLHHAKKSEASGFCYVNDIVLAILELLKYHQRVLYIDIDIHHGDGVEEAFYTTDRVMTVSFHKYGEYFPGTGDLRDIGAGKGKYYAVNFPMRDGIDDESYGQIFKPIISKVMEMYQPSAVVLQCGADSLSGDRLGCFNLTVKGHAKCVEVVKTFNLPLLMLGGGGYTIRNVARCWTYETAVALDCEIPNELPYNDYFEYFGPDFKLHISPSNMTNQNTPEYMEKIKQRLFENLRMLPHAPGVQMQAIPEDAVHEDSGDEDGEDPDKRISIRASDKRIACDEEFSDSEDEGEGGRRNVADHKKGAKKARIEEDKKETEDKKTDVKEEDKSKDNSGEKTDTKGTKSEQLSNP
T1 sequence (P14780 whole entry): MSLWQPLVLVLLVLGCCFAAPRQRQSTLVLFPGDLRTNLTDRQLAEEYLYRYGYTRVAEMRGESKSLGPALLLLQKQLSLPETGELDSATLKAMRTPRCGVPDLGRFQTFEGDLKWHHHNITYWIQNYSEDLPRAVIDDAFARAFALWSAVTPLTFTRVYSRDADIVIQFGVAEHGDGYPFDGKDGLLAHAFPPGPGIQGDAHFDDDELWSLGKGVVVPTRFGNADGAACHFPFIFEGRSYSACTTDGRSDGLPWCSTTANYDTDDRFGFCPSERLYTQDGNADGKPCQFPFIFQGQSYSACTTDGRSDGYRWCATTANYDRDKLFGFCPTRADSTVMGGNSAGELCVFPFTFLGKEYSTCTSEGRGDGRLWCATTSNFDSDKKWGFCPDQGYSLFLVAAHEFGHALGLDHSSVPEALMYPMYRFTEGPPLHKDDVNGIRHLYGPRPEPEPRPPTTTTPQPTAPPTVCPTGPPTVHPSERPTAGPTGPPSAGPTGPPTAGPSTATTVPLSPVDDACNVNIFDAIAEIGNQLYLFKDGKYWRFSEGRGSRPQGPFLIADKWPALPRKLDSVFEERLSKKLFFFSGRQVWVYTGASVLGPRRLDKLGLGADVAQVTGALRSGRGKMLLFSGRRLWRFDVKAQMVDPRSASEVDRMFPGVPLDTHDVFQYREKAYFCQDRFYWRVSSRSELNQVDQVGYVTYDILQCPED

SMILES	inhibition [1]	inhibition [2] [%]	inhibition [3]	IC50 [4] [nM]	IC50 [5] [nM]
CC(=O)Nc1ccc(Oc2ccc([S@@+]([O-])C[C@@H]3CS3)cc2)cc1	inactive	23.7	inactive	–	–
CC(=O)Nc1ccc(Oc2ccc(S(=O)(=O)C[C@@H]3CS3)cc2)cc1	inactive	91.1	inactive	–	–
CC(=O)Nc1ccc(Oc2ccc([S+]([O-])C[C@@H]3CS3)cc2)cc1 (single isomer, unassigned)	inactive	3.4	inactive	–	–
CC(=O)Nc1ccc(Oc2ccc(S(=O)(=O)CC3CS3)cc2)cc1 (racemic)	inactive	97.2	inactive	–	–
CC(=O)Nc1ccc(Oc2ccc([S+]([O-])C[C@H]3CS3)cc2)cc1 (single isomer, unassigned)	inactive	24.8	inactive	–	–
COc1ccc(S(=O)(=O)N(CC(=O)NO)CC(C)C)cc1	–	100	–	5.9	2
CC(=O)Nc1ccc(Oc2ccc(S(=O)(=O)C[C@H]3CS3)cc2)cc1	inactive	96.2	inactive	–	–
Nc1ccc(Oc2ccc(S(=O)(=O)C[C@H]3CS3)cc2)cc1	inactive	97.4	inactive	–	–
Nc1ccc(Oc2ccc(S(=O)(=O)C[C@@H]3CS3)cc2)cc1	inactive	98.3	inactive	–	–
Nc1ccc(Oc2ccc(S(=O)(=O)CC3CS3)cc2)cc1 (racemic)	inactive	96.7	inactive	–	–
CC(=O)Nc1ccc(Oc2ccc([S@@+]([O-])C[C@H]3CS3)cc2)cc1	inactive	34.4	inactive	–	–
